Rows were chosen to be rich in hits. Some 1.8% of all compounds tested hit in one or more screens of this group.
LEDGF integ inh: blocks HIV-1 LEDGF/p75-dependent DNA integration. inhibition, % at 3.7 µM. TR-FRET IN-LEDGF/p75 DNA integration, Eu/Cy5. actives 0.64% (n = 370,000). AID 743269;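 active = inhibition above the screen-wide mean plus 3 SD, cut at about 13% in these data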;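 note: signal is the Cy5 over europium emission ratio at 671 and 618 nm; 0% = plate median of compound wells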
core dimer inh: blocks dimerization of HCV core protein; actives 0.33% (n = 300,000); inhibition, % at 5 µM; TR-FRET GST/Flag-core106 dimerization, 1536-well; AID 1899;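 active = inhibition above the mean of all tested compounds plus 3 SD, set per screening campaign, cut at about 45% in these data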
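Assay system – GST-tagged and Flag-tagged HCV core protein residues 1-106 · Quantity – core106 proteins, GST 13.5 nM and Flag 17 nM · Benchmarks – unlabelled core106 and no-GST-core106 wells · Read-out basis – percent inhibition of core106 dimerization signal · Detection – time-resolved FRET, ex 340 nm, em 617 and 671 nm · Schedule – 4 h at 22.5 °C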
UHRF1 MBD2 ctr: blocks human UHRF1 binding to methylated DNA; inhibition, % at 4.4 µM; actives 0.75% (n = 370,000); UHRF1 binding to methylated oligo, TR-FRET; AID 687016; Q96T88; in the data active = inhibition above about 21%;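 note: UHRF1 SRA domain binding a hemimethylated CpG hairpin DNA probe; 0% = median of test compound wells and 100% = reference inhibitor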
MBD2 inh: inhibitors of human MBD2 binding to methylated oligonucleotide. Q9UBB5. TR-FRET. inhibition, % at 4.4 µM. actives 0.31% (n = 370,000); in the data active = inhibition above about 13%
Target sequence (Q9UBB5 whole entry, looked up): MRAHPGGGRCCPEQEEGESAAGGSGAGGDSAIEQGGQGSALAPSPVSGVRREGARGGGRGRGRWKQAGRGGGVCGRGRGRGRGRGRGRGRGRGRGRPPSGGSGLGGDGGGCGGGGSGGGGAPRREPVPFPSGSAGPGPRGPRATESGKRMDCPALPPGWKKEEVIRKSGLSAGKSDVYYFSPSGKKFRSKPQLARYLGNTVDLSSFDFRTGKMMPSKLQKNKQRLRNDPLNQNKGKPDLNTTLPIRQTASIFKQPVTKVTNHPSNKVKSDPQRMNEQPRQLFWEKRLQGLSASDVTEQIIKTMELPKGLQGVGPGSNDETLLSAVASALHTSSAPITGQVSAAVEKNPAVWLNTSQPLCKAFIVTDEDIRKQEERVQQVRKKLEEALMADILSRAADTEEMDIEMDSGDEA
TDP2 inh: blocks human TDP2 phosphodiesterase activity. O95551. actives 0.34% (n = 370,000). recombinant TDP2, T5PNP hydrolysis, p-nitrophenol absorbance 415 nm. inhibition, % at 12.8 µM;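 active = inhibition above the mean of all tested compounds plus 3 SD, set per campaign, cut at about 25% in these data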;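 note: 0% = DMSO with enzyme and 100% = buffer with substrate but no TDP2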
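System – recombinant human TDP2 · Quantity – TDP2 enzyme at 120 nM final · Doses – single concentration, 12.8 µM nominal, with 1% DMSO · Incubation – 2 h at 37 °C · Measured by – epi absorbance of p-nitrophenol freed from T5PNP by hydrolysis · Read-out – % inhibition relative to enzyme-containing and enzyme-free wells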
Numbers without * were called inactive.

Results for O=C(CCCC(=O)N/N=C\c1ccccn1)N/N=C\c1ccccn1 ?
LEDGF integ inh: -1; core dimer inh: 2; UHRF1 MBD2 ctr: -2; MBD2 inh: -5; TDP2 inh: 9

How did CCc1nnc(NC(=O)C2Cc3ccccc3CN2S(=O)(=O)c2cccs2)s1 (configuration not stated) do in these assays?
LEDGF integ inh: -2; core dimer inh: 59*; UHRF1 MBD2 ctr: -3; MBD2 inh: -2; TDP2 inh: 13

How did NC1=[N+](Cc2ccccc2)C[C@H]2C(=C3CCCC[C@H]3n3c(=O)n(-c4ccccc4)c(=O)n32)N1 do in these assays?
LEDGF integ inh: 1; UHRF1 MBD2 ctr: -1; MBD2 inh: 0; TDP2 inh: -2

Results for Cc1[nH]c2ccccc2c1C(=O)CSC(=S)N(C)C1CCCCC1 ?
LEDGF integ inh: 5; core dimer inh: -3; UHRF1 MBD2 ctr: 26*; MBD2 inh: 7; TDP2 inh: -1

How did CCc1ccc(C2C(C#N)=C(N)SC(N)=C2C#N)s1 do in these assays?
core dimer inh: 53*

Results for Fc1cccc(Cc2c(-c3ccco3)nc3c4ccccc4ccn23)c1 ?
LEDGF integ inh: -1; UHRF1 MBD2 ctr: 20; MBD2 inh: 9; TDP2 inh: -3

What do the screens show for `Cc1cc(C)nc(N/N=C/C2=C(N3CCOCC3)C(=C\c3ccc(Cl)cc3)/CC2)n1`?
LEDGF integ inh: 5; core dimer inh: 17; UHRF1 MBD2 ctr: -6; MBD2 inh: -3; TDP2 inh: 10

Results for CN1CCN(S(=O)(=O)c2ccc3c(c2)CC(=O)N3C)CC1 ?
LEDGF integ inh: -2; core dimer inh: 2; UHRF1 MBD2 ctr: -3; MBD2 inh: -4; TDP2 inh: 21

What do the screens show for `Cc1ccc(C2C(C=Nc3c(C)n(C)n(-c4ccccc4)c3=O)=C(c3ccccc3)Oc3ccccc32)cc1` (configuration not stated)?
LEDGF integ inh: -5; core dimer inh: 46*; UHRF1 MBD2 ctr: 0; MBD2 inh: 5; TDP2 inh: -4

How did C/C(=N\Nc1ccc(C(=O)O)cc1)c1ccc(Br)cc1 do in these assays?
LEDGF integ inh: 0; core dimer inh: -1; UHRF1 MBD2 ctr: 22*; MBD2 inh: 8; TDP2 inh: 19

How did Cc1cc(C(=O)O)ccc1-c1ccc(/C=C2\NC(=O)N(Cc3ccccc3Cl)C2=O)o1 do in these assays?
core dimer inh: 5

Results for O=C(COC(=O)/C=C/c1cccc(C(F)(F)F)c1)NCc1ccco1 ?
LEDGF integ inh: 28*; core dimer inh: -4; UHRF1 MBD2 ctr: 2; MBD2 inh: 6; TDP2 inh: 2

What do the screens show for `CC(=O)c1c(C)n(-c2ccccc2)c2ccc(OCC(O)CN3CCOCC3)cc12` (configuration not stated)?
LEDGF integ inh: -4; core dimer inh: 2; UHRF1 MBD2 ctr: 83*; MBD2 inh: 0; TDP2 inh: -1

What do the screens show for `COc1ccccc1C(=O)COC(=O)c1ccc(N(C)C)cc1`?
LEDGF integ inh: 1; core dimer inh: -1; UHRF1 MBD2 ctr: 100*; MBD2 inh: 3; TDP2 inh: -3

What do the screens show for `COC(=O)[C@]12C[C@H](CC(=O)NCCCCc3ccccc3)C(=O)N(CCC3=CCCCC3)C1=C[C@H](COCc1ccccc1)O[C@@H]2C`?
LEDGF integ inh: -2; UHRF1 MBD2 ctr: -1; MBD2 inh: -2; TDP2 inh: -3

What do the screens show for `O=C(OCC(=O)N1CCN(C(=O)c2ccco2)CC1)c1cc(-c2ccco2)nc2ccccc12`?
core dimer inh: 68*

What do the screens show for `N#C/C(=C\c1ccc(C#N)cc1)C(=O)N1CCCC1`?
core dimer inh: -3

What do the screens show for `OC(CC#CCN1CCCC1)(c1ccccc1)c1ccccc1`?
LEDGF integ inh: 4; core dimer inh: -1; UHRF1 MBD2 ctr: 22*; MBD2 inh: -2; TDP2 inh: -6

What do the screens show for `Cc1ccc2ccccc2[n+]1CCCS(=O)(=O)[O-]`?
LEDGF integ inh: 1; core dimer inh: -4; UHRF1 MBD2 ctr: 36*; MBD2 inh: 0; TDP2 inh: 12

How did COCOCCn1cc(CN2CCS(=O)(=O)N(Cc3ccc(-c4ccncc4)cc3)C(CC(C)C)C2=O)nn1 (configuration not stated) do in these assays?
LEDGF integ inh: 1; UHRF1 MBD2 ctr: 24*; MBD2 inh: 5; TDP2 inh: -4

What do the screens show for `CC(C)N1CCCCC(NC(=O)c2cccc(F)c2)C1=O` (configuration not stated)?
LEDGF integ inh: 0; UHRF1 MBD2 ctr: -1; MBD2 inh: -5; TDP2 inh: 5

From PubChem
